ABHD4 inh: ABHD4 (mouse) inhibition, primary FP screen; purified mABHD4, FP-Rh probe fluorescence polarization; actives 0.54% (n = 370,000); Q8VD66; inhibition, % at 8.92 µM;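 active = inhibition exceeding the mean over every tested compound plus 3 SD, cut at about 30% in these data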
Target sequence (Q8VD66 whole entry, looked up): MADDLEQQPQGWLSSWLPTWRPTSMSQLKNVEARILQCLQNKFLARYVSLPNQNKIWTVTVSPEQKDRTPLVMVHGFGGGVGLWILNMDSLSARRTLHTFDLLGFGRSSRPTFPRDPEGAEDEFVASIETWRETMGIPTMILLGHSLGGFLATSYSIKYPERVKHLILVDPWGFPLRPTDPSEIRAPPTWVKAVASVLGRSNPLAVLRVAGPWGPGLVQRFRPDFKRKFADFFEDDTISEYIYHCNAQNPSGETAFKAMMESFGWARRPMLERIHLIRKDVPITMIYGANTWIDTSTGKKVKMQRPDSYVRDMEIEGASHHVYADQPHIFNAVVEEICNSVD
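Test system: mouse ABHD4 enzyme, wild type. Reagent: FP-Rh fluorescent activity-based probe, added after compound pre-incubation. Timing: pre-incubation 45 min, probe exposure 60 min, at 25 °C. Technique: FP readout, ex 525 nm / em 598 nm. Benchmarks: high control S159A mutant with DMSO, low control median of compound wells.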
PAFAH2 FP inh: inhibitors of human PAFAH2. recombinant PAFAH2, FP-rhodamine activity probe, fluorescence polarization. inhibition, % at 3.39 µM. actives 0.99% (n = 340,000);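 active = inhibition above the mean over all tested compounds plus 3 SD, cut at about 30% in these data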;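 also: inhibitors block probe labeling of enzyme so polarization drops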
PAFAH1B2 FP inh: inhibitors of human PAFAH1B2. inhibition, % at 3.39 µM. AID 492953. actives 1.2% (n = 340,000). recombinant PAFAH1B2, FP-rhodamine activity probe, fluorescence polarization;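 active = inhibition above the mean of all tested compounds plus 3 SD, cut at about 24% in these data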
HTRA1 inhibitor: inhibitors of human serine peptidase HTRA1; Q92743; recombinant HTRA1, FP-rhodamine activity-based probe, fluorescence polarization; inhibition, % at 5.96 µM; actives 0.5% (n = 340,000); in the data active = inhibition above about 36%
PAFAH1B3 FP inh: blocks human PAF acetylhydrolase 1B catalytic subunit 3 | Q15102 | recombinant PAFAH1B3, FP-rhodamine probe, fluorescence polarization | inhibition, % at 3.39 µM | actives 0.28% (n = 340,000);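 active = inhibition above the screen-wide average of all tested compounds plus 3 SD, cut at about 25% in these data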
Target sequence (Q15102 whole entry, looked up): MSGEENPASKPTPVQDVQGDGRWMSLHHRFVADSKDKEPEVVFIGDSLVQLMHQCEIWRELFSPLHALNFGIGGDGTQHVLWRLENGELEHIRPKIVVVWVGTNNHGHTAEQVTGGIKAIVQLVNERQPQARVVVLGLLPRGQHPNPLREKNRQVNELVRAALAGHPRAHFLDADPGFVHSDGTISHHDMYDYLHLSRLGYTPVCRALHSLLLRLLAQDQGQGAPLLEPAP
pPAFAH FP inh: pPAFAH (human) enzyme inhibition; actives 1.5% (n = 330,000); inhibition, % at 3.39 µM; recombinant pPAFAH, FP-rhodamine probe fluorescence polarization;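 active = inhibition above the mean inhibition across the screen plus 3 SD, cut at about 25% in these data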;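 also: inhibitors block binding of the rhodamine activity-based probe so polarization drops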
HTRA1 conf: confirmation of human HTRA1 inhibitors. shares compounds with HTRA1 inhibitor. recombinant HTRA1, FP-rhodamine activity-based probe, fluorescence polarization. inhibition, % at 5.96 µM. actives 66% (n = 1,600);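 active = mean inhibition over three repeats above a set limit taken from the earlier primary screen, cut at about 37% in these data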;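 also: inhibitors block probe binding so polarization drops and inhibition rises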
Numbers stand for hits; . = inactive; / = not tested or not shown. The list is not random: actives were taken first. Their share in the collection is about 2.8%.

SMILES	ABHD4 inh	PAFAH2 FP inh	PAFAH1B2 FP inh	HTRA1 inhibitor	PAFAH1B3 FP inh	pPAFAH FP inh	HTRA1 conf
Oc1c(CN2CCCCC2)cc(Br)c2cccnc12	.	.	.	71	.	.	72
CC(C)(C)c1ccc(-c2nnc(SCC(=O)Nc3ccc(S(=O)(=O)Nc4nccs4)cc3)n2Cc2ccco2)cc1	.	/	/	/	/	/	/
Cn1[nH]cc(C=NC(N)=O)c1=O	.	.	.	47	.	/	.
O=C(CN1CCN(S(=O)(=O)c2ccc(F)cc2)CC1)NC1CCCC1	.	.	.	.	.	.	/
COc1ccc(C(=O)n2cc(C(=O)c3cc(C)ccc3O)cn2)cc1	.	.	.	.	.	.	/
CCOc1ccccc1C(=O)Nc1ccc2nc(C)[nH]c(=O)c2c1	.	/	/	/	/	/	/
CCOc1cc(OCC)cc(C(=O)O)c1	.	.	.	.	.	.	/
CCCCCC1CC(/C(C)=N/NC(N)=O)OC1=O (stereo unspecified)	.	.	.	.	.	.	/
CN1CCN(Cc2cc(COCc3ccccc3)c3cccnc3c2O)CC1	.	.	.	50	.	.	87
Oc1cccc(Nc2ccccc2)c1	.	.	.	.	.	.	/
FC(F)(F)c1cnc(NNC(=S)Nc2ccccc2Cl)c(Cl)c1	.	.	.	43	.	.	.
COc1ccc(-c2csc(N3CCN(C(=O)c4ccco4)CC3)n2)cc1	.	.	.	.	.	.	/
Cc1nnc(-c2ccccc2)c(=O)n1/N=C/c1c(O)ccc2ccccc12	.	.	.	37	.	.	.
COc1cc(NC(=O)C2CCCN(S(=O)(=O)c3cc(OC)ccc3OC)C2)cc(OC)c1 (stereo unspecified)	.	/	/	/	/	/	/
COc1cccc(N=Nc2c(N)[nH][nH]c2=O)c1	.	.	.	.	.	.	/
Cc1c(OC(C)C(=O)NC(Cc2c[nH]c3ccc(O)cc23)C(=O)O)ccc2c1oc(=O)c1ccccc12 (stereo unspecified)	.	.	.	.	.	.	/
CCOc1ccccc1N1CC(C(=O)Nc2ccccc2N2CCOCC2)CC1=O (stereo unspecified)	.	.	.	.	.	.	/
Nc1ccc(C(=O)O)c(O)c1	.	.	.	.	.	.	/
CC(C)c1cc(C(C)C)c(S(=O)(=O)NCC(=O)N2CCN(c3ncccn3)CC2)c(C(C)C)c1	.	/	/	/	/	/	/
Cc1ccccc1CN1CCCCC(NC(=O)c2cccc(C(F)(F)F)c2)C1=O (stereo unspecified)	.	/	/	/	/	/	/
CCC(=O)Nc1cc(C(=O)OCC(=O)c2ccc(Cl)cc2Cl)ccc1C	.	.	.	.	.	.	/
COc1ccc2c(c1)CN1CN(C3CCCC3)S(=O)(=O)CC21 (stereo unspecified)	.	/	/	/	/	/	/
CN1Cc2nnn(Cc3ccccc3)c2-c2cc(F)ccc2S1(=O)=O	.	/	/	/	/	/	/
COC(=O)/C=c1/sc2nc3ccccc3n2c1=O	.	.	.	.	.	.	/
O=C(Oc1c(CN2CCOCC2)cc(Cl)c2cccnc12)c1ccccc1F	.	.	.	41	.	.	.
SMILES	ABHD4 inh	PAFAH2 FP inh	PAFAH1B2 FP inh	HTRA1 inhibitor	PAFAH1B3 FP inh	pPAFAH FP inh	HTRA1 conf
COc1ccc(/C=N\NC(=O)c2cc(O)c(O)c(O)c2)cc1CN1CCN(c2ccc(F)cc2)CC1	.	.	.	82.6	.	30.5	77.5
CCCCn1c(/C=N/Nc2nc3ccccc3[nH]2)nc2ccccc21	.	.	.	41	.	.	59
Cn1nnnc1N=N/C(=N/Nc1ccccc1)c1ccccc1	.	.	.	42	.	.	.
Cc1cc(C(=O)COc2ccccc2C(N)=O)c(C)n1C	.	.	.	.	.	.	/
O=C1C=CC(=O)c2c(O)c(CO)c(CO)c(O)c21	62	68	25	46	50	/	57
C=C1N(C)c2cc([N+](=O)[O-])c(N)cc2C1(C)C	.	.	.	54	.	.	.
Cc1nc(S/C(=C/c2ccc(-c3ccc(Cl)cc3)o2)C(=O)O)n[nH]1	.	.	.	.	.	.	/
C[C@@H]1/C=C/CC(=O)N[C@H](c2ccccc2)[C@H](C)/C=C/CC(=O)N[C@@H]1c1ccccc1	.	/	/	/	/	/	/
Cc1ccc(Nc2nc(-c3sc(N)nc3C)cs2)cc1	.	.	.	49.9	.	/	.
CCOc1ccc2c(c1)-c1c(ssc1=S)C(C)(C)N2	/	.	.	46.5	.	.	61.0
COc1ccc(N=Nc2ccc(O)c3ncccc23)cc1	.	.	.	44	.	31	63
Cc1cccc(C(=O)Nc2nc3ncccn3c2-c2ccc(C(F)(F)F)cc2)c1	.	/	/	/	/	/	/
Cc1ccsc1C=Nc1ccc(O)cc1	/	.	.	51.4	.	.	.
N#CC(c1nc2ccccc2nc1N1CCCC1)S(=O)(=O)c1ccccc1 (stereo unspecified)	.	.	.	39	.	.	.
C=CCn1c(Cc2cccs2)nnc1SCC(=O)Nc1ccc2c(c1)OCO2	.	/	/	/	/	/	/
Oc1ccc(N=Nc2ccc3c(c2)OCCO3)c2cccnc12	.	.	.	50	.	33	69
Oc1ccc(N=Cc2ccc(O)c(O)c2)cc1	/	.	.	57	34	34	52
COc1cccc2c1C(=O)c1c(O)c3c(c(O)c1C2=O)CC(O)(C(C)=O)CC3OC1CC(O)C(O)C(C)O1 (stereo unspecified)	78.8	68.2	65.3	73.0	52.0	/	73.6
O=C(O[C@H]1CC[C@@]23CCCN2C(=O)CCC[C@H]3C1)N1CCN(c2ccccc2)CC1	.	/	/	/	/	/	/
COc1ccc(CCNC(=O)c2c(N)[nH]c(C(=O)c3ccccc3)c2-c2ccc(N(C)C)cc2)cc1	.	/	/	/	/	/	/
C[C@H]1[C@H](NC(=O)c2ccc(Cl)c(C(F)(F)F)c2)CC[C@@]23CCCN2C(=O)CCC[C@@H]13	.	/	/	/	/	/	/
CCc1cccc(CC)c1NC(=S)NCCc1ccc(O)c(O)c1	.	.	.	67.1	.	.	77.5
COc1ccc2c(c1)C[C@@H](CON1C(C)(C)CCCC1(C)C)N2S(=O)(=O)c1ccc(C)cc1	.	/	/	/	/	/	/
COc1ccc(N=C2NC(=O)/C(=C\C=C\c3ccco3)S2)cc1	.	.	.	38.4	.	/	.
Cc1ccc(CS(=O)Cc2ccc(C(=O)N3CCN(c4cccc(C)c4C)CC3)o2)cc1 (stereo unspecified)	.	/	/	.	/	/	/
SMILES	ABHD4 inh	PAFAH2 FP inh	PAFAH1B2 FP inh	HTRA1 inhibitor	PAFAH1B3 FP inh	pPAFAH FP inh	HTRA1 conf
COc1ccccc1Nc1ccc2c(O)cc(S(=O)(=O)O)cc2c1	85.5	75.4	34.0	68.7	75.4	/	52.9
CCCCNC(=O)C1CCCN1C(=O)NCc1ccccc1OC (stereo unspecified)	.	/	/	/	/	/	/
c1ccc(N2CCN(c3nc(-c4ccccn4)nc4ccccc34)CC2)cc1	.	.	.	40	.	.	.
CCC(=C(c1ccc(OC)cc1)c1ccc(OC)cc1)c1cn(CC(O)CN2CCN(C)CC2)c2ccccc12 (stereo unspecified)	.	.	.	37	.	.	39
C#CCn1cc(/C=N/Nc2nc3ccccc3[nH]2)c2ccccc21	.	.	.	43	.	29	45
COc1cccc2c1C(=N)c1c(O)c3c(c(O)c1C2=O)CC(O)(C(C)=O)CC3OC1CC(N)C(O)C(C)O1 (stereo unspecified)	/	.	.	41.2	.	/	42.6
CCn1c(C)nc2cc(C(=O)N/N=C(\C)c3ccc(OC)cc3O)ccc21	.	.	.	40.0	.	/	.
Cc1cccc[n+]1C1C(c2ccccc2)C(C#N)=C(C(=C=[N-])C#N)NC1(O)C1CC1 (stereo unspecified)	/	30	.	67	.	29	49

High-throughput results (PubChem)
